From publication PMC12371875 (Journal of Agricultural and Food Chemistry, 2025)
Values after ≈ are worked out from the molar mass of the structure shown.

Columns and labels:
yeast α-glucosidase = conditions: ref Suttithumsatid and co-workers, 2022; cited from earlier work
rat intestinal maltase = assay: Kinetic study of α-glucosidase inhibition; format: biochemical
How it was run: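 Rat intestinal α-glucosidase with test compound in phosphate buffer pH 6.9. Maltose was varied over 2–10 mM, with and without inhibitor, and the mixture was incubated at 37 °C for 10 min. […] Inhibition type came from Lineweaver–Burk plots. Ki and Ki′ came from secondary plots of slopes and intercepts versus inhibitor concentration.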

rat intestinal sucrase = rat intestinal sucrase (Rattus norvegicus, UniProt P23739); assay: Kinetic study of α-glucosidase inhibition; format: biochemical
Sequence of rat intestinal sucrase (P23739 whole entry): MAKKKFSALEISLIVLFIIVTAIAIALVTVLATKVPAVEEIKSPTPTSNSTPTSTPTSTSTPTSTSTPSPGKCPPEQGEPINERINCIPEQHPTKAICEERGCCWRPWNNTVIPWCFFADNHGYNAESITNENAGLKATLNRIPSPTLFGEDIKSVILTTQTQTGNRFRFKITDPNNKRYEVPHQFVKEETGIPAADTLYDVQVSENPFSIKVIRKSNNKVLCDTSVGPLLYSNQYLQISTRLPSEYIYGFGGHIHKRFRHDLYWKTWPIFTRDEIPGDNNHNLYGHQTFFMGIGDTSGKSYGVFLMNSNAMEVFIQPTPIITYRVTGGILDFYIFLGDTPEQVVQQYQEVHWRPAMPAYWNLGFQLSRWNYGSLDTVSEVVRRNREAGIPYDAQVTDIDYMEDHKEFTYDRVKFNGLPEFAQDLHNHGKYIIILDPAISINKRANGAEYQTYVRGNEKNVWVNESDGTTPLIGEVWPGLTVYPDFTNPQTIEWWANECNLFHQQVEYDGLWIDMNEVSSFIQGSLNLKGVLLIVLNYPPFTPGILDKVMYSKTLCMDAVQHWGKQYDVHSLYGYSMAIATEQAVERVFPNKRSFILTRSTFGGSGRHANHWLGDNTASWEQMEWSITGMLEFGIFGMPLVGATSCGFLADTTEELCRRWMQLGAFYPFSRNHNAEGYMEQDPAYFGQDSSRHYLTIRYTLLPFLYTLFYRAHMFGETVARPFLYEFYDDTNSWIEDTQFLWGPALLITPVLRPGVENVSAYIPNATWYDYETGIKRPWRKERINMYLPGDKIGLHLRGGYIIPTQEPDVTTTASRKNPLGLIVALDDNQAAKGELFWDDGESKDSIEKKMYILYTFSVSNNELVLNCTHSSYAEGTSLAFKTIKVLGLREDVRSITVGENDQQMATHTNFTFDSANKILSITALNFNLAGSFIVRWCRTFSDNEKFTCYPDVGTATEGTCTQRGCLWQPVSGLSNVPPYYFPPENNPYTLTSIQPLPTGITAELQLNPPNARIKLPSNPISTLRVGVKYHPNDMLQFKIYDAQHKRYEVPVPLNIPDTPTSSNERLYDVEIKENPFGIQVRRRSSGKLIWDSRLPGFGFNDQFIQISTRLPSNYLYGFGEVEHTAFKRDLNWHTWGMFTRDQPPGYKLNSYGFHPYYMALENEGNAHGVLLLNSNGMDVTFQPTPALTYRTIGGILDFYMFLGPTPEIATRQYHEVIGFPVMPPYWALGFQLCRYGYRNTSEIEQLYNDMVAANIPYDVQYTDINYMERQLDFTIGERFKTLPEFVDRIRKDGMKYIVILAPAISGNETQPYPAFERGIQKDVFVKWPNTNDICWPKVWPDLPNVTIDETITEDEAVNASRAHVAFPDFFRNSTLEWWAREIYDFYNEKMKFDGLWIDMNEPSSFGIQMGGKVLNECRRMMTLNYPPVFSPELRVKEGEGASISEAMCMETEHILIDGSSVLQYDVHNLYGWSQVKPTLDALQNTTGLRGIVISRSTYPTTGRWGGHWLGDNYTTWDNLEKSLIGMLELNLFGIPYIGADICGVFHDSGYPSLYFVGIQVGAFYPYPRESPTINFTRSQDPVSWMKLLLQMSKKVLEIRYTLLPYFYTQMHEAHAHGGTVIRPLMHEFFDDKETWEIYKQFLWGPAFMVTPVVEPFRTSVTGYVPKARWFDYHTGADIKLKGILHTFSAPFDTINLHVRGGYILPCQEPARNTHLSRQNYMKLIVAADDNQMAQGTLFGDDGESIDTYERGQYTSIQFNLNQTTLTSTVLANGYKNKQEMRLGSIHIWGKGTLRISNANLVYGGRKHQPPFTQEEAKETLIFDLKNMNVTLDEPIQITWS
How it was run: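 Test compound in phosphate buffer pH 6.9 with rat intestinal α-glucosidase. Sucrose was varied over 20–100 mM, with and without inhibitor, and incubated at 37 °C for 40 min. […] Lineweaver–Burk plots gave the inhibition type. Secondary plots of slopes and intercepts against inhibitor concentration gave Ki and Ki′.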

[1] = dissociation constant of ESI complex, secondary plots

Row | SMILES | IC50, yeast α-glucosidase inhibition (yeast α-glucosidase) | Inhibition type, maltase (rat intestinal maltase; Lineweaver–Burk plots, maltose 2–10 mM) | Ki′, maltase (rat intestinal maltase; [1]) | Inhibition type, sucrase (rat intestinal sucrase; Lineweaver–Burk plots, sucrose 20–100 mM) | Ki′, sucrase (rat intestinal sucrase; [1])
1 | C=C(C)[C@@H]1CCC(C)=C[C@H]1c1c(O)cc(CCCCC)cc1O [CBD] | 5.5 µg/mL (≈ 17.5 µM) | – | – | – | –
2 | CCCCCc1cc(O)c2c(c1)OC(C)(C)c1ccc(C)cc1-2 [Compound 15, cannabinol] | – | Uncompetitive | 196.4 µM | Uncompetitive | 434.8 µM
